Only some compounds are listed: those with a hit (about 1.4% of all), similar ones and a draw of the others.
Vif inh: inhibitors of HIV Vif. HEK293T cells, Vif self-association by quenched fluorescence, imaging, 24 h. inhibition, % at 7.49 µM. actives 0.35% (n = 340,000). AID 602346; in the data active = inhibition above about 50%, passing the limit was not always enough; inconclusive = no clear call, values can overlap the other calls; inactive = below about 31%
CDK5 p35 inh: blocks human CDK5/p35 kinase activity; Q00535+Q15078; Recombinant CDK5/p35, ADP-Glo luminescence, 60 min; inhibition, % at 10 µM; actives 0.01% (n = 330,000); AID 488839;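 active = highest replicate inhibition of at least 50% and at least 75% of replicates reaching 50%; inconclusive = only one of the two criteria met; inactive = both criteria failed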;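 also: plate controls were DMSO neutral control for no effect and GW8510 at 10 µM for full effect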
Target sequence (Q00535 whole entry, looked up): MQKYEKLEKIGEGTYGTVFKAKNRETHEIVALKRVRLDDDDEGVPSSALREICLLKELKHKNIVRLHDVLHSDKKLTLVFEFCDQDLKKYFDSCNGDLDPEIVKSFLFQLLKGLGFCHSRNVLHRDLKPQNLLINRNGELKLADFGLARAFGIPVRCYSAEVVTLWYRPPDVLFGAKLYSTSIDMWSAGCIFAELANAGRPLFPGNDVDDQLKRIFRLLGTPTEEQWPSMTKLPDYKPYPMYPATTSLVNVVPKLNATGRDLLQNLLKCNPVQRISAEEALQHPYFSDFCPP
Target sequence (Q15078 whole entry, looked up): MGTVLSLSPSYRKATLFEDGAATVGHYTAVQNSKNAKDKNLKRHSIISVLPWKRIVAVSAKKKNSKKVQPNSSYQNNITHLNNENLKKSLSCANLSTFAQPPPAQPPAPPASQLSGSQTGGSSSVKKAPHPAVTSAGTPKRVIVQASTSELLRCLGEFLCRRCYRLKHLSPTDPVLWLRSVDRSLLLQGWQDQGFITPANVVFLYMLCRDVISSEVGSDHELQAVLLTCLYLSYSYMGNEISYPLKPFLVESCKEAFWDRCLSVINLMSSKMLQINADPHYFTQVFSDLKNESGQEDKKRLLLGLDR
CAL PDZ FP-1: CAL PDZ (human) peptide binding inhibition; purified CAL PDZ, TMR-peptide fluorescence polarization, 1 h; actives 0.92% (n = 300,000); inhibition, % at 24.9 µM; Q9HD26;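 active = mean inhibition of at least 30% with at least half of replicates also reaching 30%; inconclusive = no clear call, values can overlap the other calls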;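 also: 0% = DMSO neutral control and 100% = excess unlabeled competitor peptide PRC23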
PvdQ acylase: P. aeruginosa PvdQ acylase inhibition | purified PvdQ acylase, fluorescence plate reader | actives 0.063% (n = 340,000) | inhibition, % at 10 µM | AID 488965; in the data active = inhibition above about 30%, passing the limit was not always enough; inconclusive = no clear call, values can overlap the other calls;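 also: 0% = vehicle neutral wells and 100% = reference inhibitor wells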
N-glyco inh: blocks N-linked glycosylation in D54 reporter cells. D54 ERlucT glycosylation luciferase reporter, 24 h; percent of 100 nM tunicamycin response. reporter increase, % at 12.5 µM. AID 588692. actives 0.23% (n = 360,000);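 active = mean luciferase reporter signal, scaled so untreated is 0 and the glycosylation-blocking control 100, at or above a set limit in every replicate; inconclusive = mean reaches the limit but not every replicate does; inactive = mean below the limit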;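 also: luciferase carries N-glycosylation sites so blocking glycosylation raises the light; 0% = median of neutral control wells and 100% = median of 100 nM tunicamycin wells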
CAL PDZ FP-2: blocks peptide binding to human CAL PDZ domain. Q9HD26. purified CAL PDZ, TMR-peptide fluorescence polarization, 1 h. inhibition, % at 20 µM. actives 0.02% (n = 330,000);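 active = highest replicate inhibition of at least 40%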;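 also: plate controls were DMSO neutral control wells for no effect and unlabeled competitor peptide control wells for full effect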
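Test system: purified CerCALP PDZ construct; Compound dosing: one concentration, 20 µM compound; Also added: TMR-labelled reporter peptide T*-PRC34 bound in PDZ groove; Read-out: inhibition from polarization loss; Controls: unlabelled peptide and DMSO controls; Signal: FP readout, S and P plane fluorescence; Incubation: 1 h at RT.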
The depositor's hits bear a star; ? = inconclusive; . = no result shown; + = active, no number; ! = a repeat was not active.

SMILES | Vif inh | CDK5 p35 inh | CAL PDZ FP-1 | PvdQ acylase | N-glyco inh | CAL PDZ FP-2
CC(C)(C)OC(=O)C[C@H]1C/C=C\C[C@@H](CC(=O)N(CCO)Cc2ccccc2)C(=O)N2CCC[C@H]2COC1=O | -3.3 | -6.1 | 1.3 | -6.6 | 0.8 | 0.5
CCc1ccc(OC2(C)CCN(Cc3ccccc3OC(F)F)C2)cc1 (stereo unspecified) | 73.3* | . | . | . | -0.3 | .
CC(=O)c1ccc(OCc2cc(C(=O)N3CC4C[C@@H]5CC3C[C@H](C4)C5)no2)cc1 | . | 0.1 | 70.1* | -12.6 | . | -1.4
Cn1c(SCC(=O)NC2CCCc3ccccc32)nnc1C1CC1 (stereo unspecified) | -1.4 | 1.1 | . | -9.9 | -1.2 | -1.2
COc1cc(N)ccc1Cc1ccc(N)cc1OC | 5.3 | -1.0 | 55.8* | -11.2 | -1.4 | .
CN1CCN(CC(=O)Nc2ccc(S(=O)(=O)N(C)C)cc2)CC1 | -3.8 | -1.4 | 3.8 | -3.5 | 0.7 | 0.8
CC(CC(=O)NNC(=O)c1ccncc1)c1ccccc1 (stereo unspecified) | 17.2 | 0.8 | -0.1 | -2.6 | -1.4 | 0.8
CCc1nnc(NC(=O)c2cc(-c3ccc(C)o3)nc3ccccc23)s1 | -2.8 | 0.0 | 0.7 | 5.4 | 1.5 | -1.4
COc1ccc(CC/C(C)=N\NC(N)=O)cc1 | 5.0 | 0.7 | 2.2 | -3.3 | 0.3 | -0.2
COc1ccc(N2C(=O)CCC(C(=O)N3CCCCC3)C2c2ccc(OC)c(OC)c2)cc1 (stereo unspecified) | -0.2 | 1.1 | 13.2 | -0.2 | 2.9 | .
CCC(CC)Nc1ccc(C(CC(N)=O)NC(=O)Cc2ccc(Br)cc2)cc1[N+](=O)[O-] (stereo unspecified) | . | -0.6 | -1.4 | -12.2 | 49.8* | -0.3
CCOC(=O)c1cnc2nc(C(F)(F)F)[nH]n2c1=O | 4.5 | -0.1 | 102.7* | -10.3 | 1.1 | -0.9
CN1CCN(S(=O)(=O)CC2(C)C3CCC2(C)C(=O)C3Br)CC1 (stereo unspecified) | . | 1.0 | -0.6 | 3.4 | 1.8 | -2.3
O=C(NNC(=O)c1ccc[nH]1)c1cccc(C(F)(F)F)c1 | -3.2 | -0.2 | -3.7 | 0.2 | 1.0 | -2.1
COc1ccccc1NC(=O)Cn1c(O)c(N=NC(=O)c2ccccc2O)c2ccccc21 | 116.5* | -1.8 | . | -6.5 | 1.4 | -0.6
COc1ccc(N/C=C(\C=C\C#N)S(=O)(=O)c2ccccc2)cc1 | 86.7* | -0.1 | -11.2 | -0.2 | 3.5 | -1.0
O=C(CN(C(=O)Cn1nnc(-c2ccc(F)cc2)n1)C1CCCC1)NC1CCCC1 | 66.7* | -0.3 | . | -5.3 | -1.7 | -0.3
COc1ccccc1/C=C1\N=C(C(C)(C)C)OC1=O | -1.4 | -0.1 | -0.5 | 5.0 | -1.5 | -2.5
O=C(COc1cccc(Cl)c1)Nc1ccc2c(c1)CCC2 | 104.6* | -0.5 | -4.7 | -11.9 | 2.8 | -1.2
COc1ccc(-c2cc(C(=O)O)sc2C)cc1 | 28.8 | 0.3 | 43.7* | -3.8 | 0.5 | -1.7
CC1(C)CC(NC(=O)C2CCN(S(=O)(=O)c3ccc(Cl)c(C(F)(F)F)c3)CC2)CC(C)(C)N1 | 10.8 | -0.8 | 57.7* | -6.0 | 2.6 | 0.3
Cc1nn(C)c(C(=O)Sc2ccccc2)c1[N+](=O)[O-] | -1.3 | -0.2 | -0.4 | -6.9 | 1.5 | 0.8
COc1cccc(C(=O)NCCCNC(=O)c2cccnc2)c1 | 86.9* | -0.3 | 4.9 | -9.8 | 0.4 | -2.8
COc1ccc(OCCN2CCC(C(=O)NC(c3ccccn3)c3ccccc3OC)CC2)cc1 (stereo unspecified) | 50.9* | . | . | . | -0.9 | .
O=C(C1CCC(=O)N(C2CCCCCC2)C1)N1CCN(c2ccccc2Cl)CC1 (stereo unspecified) | -6.8 | -0.4 | -2.5 | -12.7 | 0.2 | -2.9
SMILES | Vif inh | CDK5 p35 inh | CAL PDZ FP-1 | PvdQ acylase | N-glyco inh | CAL PDZ FP-2
COC(=O)C(C(=O)OC)C(C[N+](=O)[O-])c1ccc(OC)cc1 (stereo unspecified) | 1.3 | -0.2 | . | -6.4 | 3.8 | -0.2
COC(=O)C(C(=O)OC)C(c1ccccc1)C(C(=O)c1ccccc1)[N+](=O)[O-] (stereo unspecified) | 53.3* | 0.4 | -1.7 | -6.6 | 0.4 | 1.1
CCc1nn2c(NCCCO)cc(C)nc2c1-c1ccc(F)cc1 | -14.7 | 1.7 | -3.2 | -7.3 | 28.4* | 0.2
COc1ccc(CC(=O)Nc2ccc(F)c(F)c2F)cc1S(=O)(=O)N1CCOCC1 | -3.5 | -6.5 | . | -12.8 | -0.3 | -0.5
COc1ccc(C(CNC(=O)Cc2ccccc2)N2CCCCC2)cc1 (stereo unspecified) | 11.2 | 1.4 | -1.6 | 1.7 | 2.2 | -3.3
O=C(Nc1ccccc1N1CCCCC1)c1ccc(Cl)c([N+](=O)[O-])c1 | -15.3 | 1.4 | . | 5.9 | 0.8 | 0.1
C=C(C)CSc1nc2c(c(=O)[nH]c(=O)n2C)n1Cc1ccccc1 | -19.6 | -0.1 | -0.5 | -11.6 | -2.8 | -2.6
CCCN(CC(=O)Nc1cc(C)on1)CC(=O)Nc1ccc(F)c(F)c1F | -2.3 | 1.1 | 48.7* | -11.4 | -3.7 | 0.3
O=C(NC1C=CS(=O)(=O)C1)c1sc2ccccc2c1Cl (stereo unspecified) | 18.2 | 3.1 | -1.8 | -12.8 | 31.6* | -2.8
O=C(CSc1nc2ncccc2[nH]1)NCc1ccco1 | -6.1 | 1.1 | 58.6* | -16.5 | 0.0 | -0.8
C=CCNC(=S)NNC(=O)c1ccc(C)c(Cl)c1 | 5.1 | -0.6 | 67.4* | -13.2 | 1.7 | -0.6
O=C(O)c1ccc(N/N=C/c2cc(Br)cs2)cc1 | -9.5 | 0.2 | 35.7* | -6.1 | -18.4 | 0.5
Cc1cc(C)c(NC(=O)CNC(=O)COC(=O)CN2C(=O)NC3(CCCC3)C2=O)c(C)c1 | -6.4 | 0.8 | -2.1 | 0.7 | 1.5 | -2.6
COc1ccc(C(=O)CSc2nn3c(=O)c(C(C)(C)C)nnc3s2)cc1 | -3.3 | 1.2 | -4.8 | -10.8 | 33.9* | -1.3
Cn1c(C(=O)N2CCN(c3ccccc3)CC2)cc2cc(Cl)ccc21 | -3.4 | 0.4 | 74.1* | -16.3 | 1.3 | -0.7
COc1ccc(-n2nc3c(c2NC(=O)c2ccco2)CS(=O)(=O)C3)cc1 | 5.6 | 0.3 | 76.2* | -13.9 | -1.0 | -1.0
CC(C)CCNC(=O)c1cccc(Cl)c1 | 5.7 | 1.2 | -2.2 | 39.2* | 0.5 | -0.6
COc1ccc2c(c1OC)C(=O)OC2C1c2c(cc3c(c2OC)OCO3)CCN1C (stereo unspecified) | -2.2 | 1.6 | -1.0 | 6.0 | 1.5 | -0.5
O=C1CCCC2=C1C1(CCCCC1)N=C(Nc1nc3ccccc3o1)N2 | -2.3 | 0.2 | . | -1.0 | 47.1* | -0.9
Cc1ccccc1SCC(=O)Nc1ccc(N2CCOCC2)cc1 | -1.0 | 1.5 | 2.2 | 15.0 | -1.1 | -0.9
COC(=O)C[C@H]1C=C[C@@H](C(C(=O)OC)C(=O)OC)CN1C(C)=O | -5.2 | 2.1 | 91.5* | -12.7 | 2.2 | -0.5
Cc1ccc(S(=O)(=O)Nc2nc3ccccc3nc2NCc2ccco2)cc1 | -4.7 | -2.8 | -5.1 | -9.4 | -4.0 | 0.3
CNC(=O)c1cn(-c2ccc(Cl)cc2)c(=O)c2ccccc12 | 1.4 | -2.5 | 47.5* | -9.1 | -0.3 | .
N#Cc1ccc(-c2ccc(OCC(=O)Nc3cccnc3)cc2)cc1 | -7.2 | -0.7 | -5.0 | -9.1 | -5.1 | -2.1
Cn1cc(C(CC(=O)O)C(=O)O)c2ccccc21 (stereo unspecified) | 5.9 | -1.8 | 0.4 | -12.0 | -0.8 | -0.6

Source: PubChem BioAssay (Broad Institute)
